Reference: ChEMBL document CHEMBL4118104, “Design, Synthesis, and Evaluation of Orally Bioavailable Quinoline-Indole Derivatives as Innovative Multitarget-Directed Ligands: Promotion of Cell Proliferation in the Adult Murine Hippocampus for the Treatment of Alzheimer's Disease” (J Med Chem, 2018)
Active and inactive are the calls of the source. The calls are words filed in the database; no cut-off is given here.

How the values were obtained:
PC-12 [1] = experiment: Induction of rat PC12 cell proliferation at 0.5 to 50 uM after 72 hrs by microscopic analysis; assay type: functional, cell-based
Method in brief: (§1)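 Undifferentiated PC12 cells cultured 72 h with compound at 0.5–50 µM (images at 10 µM) or with NGF 50 ng/ml, then examined under a digital microscope.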

PC-12 [2] = experiment: Induction of rat PC12 cell proliferation at 10 uM after 72 hrs by microscopic analysis; assay type: functional, cell-based; method in brief: as §1
[3] = Permeability of compound at 100 ug/ml after 10 hrs by PAMPA assay; assay type: ADME; settings: read-out: permeability
PC-12 [4] = experiment: Cytotoxicity against rat undifferentiated PC12 cells at 0.5 to 50 uM after 72 hrs by MTT assay; assay type: cell-based; settings: pc-12, 72 h
SH-SY5Y = experiment: Neuroprotective activity against t-BuOOH-induced oxidative stress in human SH-SY5Y cells assessed as inhibition ROS accumulation pre-incubated for 24 hrs before t-BuOOH challnge for 30 mins by DCFH-DA probe based fluorescence assay; assay type: functional, cell-based
Method in brief: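 SH-SY5Y cells; test agents at 1–0.01 µM, oxidative stress induced by tert-butyl hydroperoxide; intracellular ROS read by DCFH-DA fluorescence; at least three independent experiments in sextuplicate; EC50 derived.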

[5] = Metabolic stability in Sprague-Dawley rat liver microsomes assessed as metabolic rate constant at 100 uM up to 180 mins by HPLC-UV analysis; settings: 3 h
[6] = Half life in Sprague-Dawley rat liver microsomes at 100 uM up to 180 mins by HPLC-UV analysis; settings: liver microsomes
Mus musculus [7] = experiment: Toxicity in C57BL/6 mouse assessed as mortality at 677 to 2000 mg/kg, ig measured continuously during first 4 hrs, intermittently for following 24 hrs and occasionally thereafter for 14 consecutive days; assay type: organism-based; settings: in vivo, po
Method in brief: (§2)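 Adult C57BL/6 mice, 12 weeks old, given single intragastric doses of 0, 677, 1333 or 2000 mg/kg (n = 6 per dose, 3 male and 3 female). Abnormal behaviour and deaths observed continuously for the first 4 h, intermittently over the next 24 h, then occasionally for 14 days to catch delayed effects.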

Mus musculus [8] = experiment: Toxicity in C57BL/6 mouse assessed as abnormal behavior at 677 to 2000 mg/kg, ig measured continuously during first 4 hrs, intermittently for following 24 hrs and occasionally thereafter for 14 consecutive days; assay type: organism-based; settings: in vivo, po; method in brief: as §2
Mus musculus [9] = experiment: Toxicity in C57BL/6 mouse assessed as effect on water intake at 677 to 2000 mg/kg, ig measured continuously during first 4 hrs, intermittently for following 24 hrs and occasionally thereafter for 14 consecutive days; assay type: organism-based; settings: in vivo, po
Mus musculus [10] = experiment: Toxicity in C57BL/6 mouse assessed as effect on food intake at 677 to 2000 mg/kg, ig measured continuously during first 4 hrs, intermittently for following 24 hrs and occasionally thereafter for 14 consecutive days; assay type: organism-based; settings: in vivo, po
Mus musculus [11] = experiment: Toxicity in C57BL/6 mouse assessed as effect on body weight at 677 to 2000 mg/kg, ig measured continuously during first 4 hrs, intermittently for following 24 hrs and occasionally thereafter for 14 consecutive days; assay type: organism-based; settings: in vivo, po
Mus musculus [12] = experiment: Toxicity in C57BL/6 mouse assessed as macroscopic abnormalities of stomach at 677 to 2000 mg/kg, ig after 14 consecutive days; assay type: organism-based; settings: in vivo, po
Mus musculus [13] = experiment: Toxicity in C57BL/6 mouse assessed as macroscopic abnormalities of intestine at 677 to 2000 mg/kg, ig after 14 consecutive days; assay type: organism-based; settings: in vivo, po
Mus musculus [14] = experiment: Toxicity in C57BL/6 mouse assessed as macroscopic abnormalities of spleen at 677 to 2000 mg/kg, ig after 14 consecutive days; assay type: organism-based; settings: in vivo, po
Mus musculus [15] = experiment: Toxicity in C57BL/6 mouse assessed as histological abnormalities of heart at 2000 mg/kg, ig after 14 consecutive days by hematoxylin/eosin dye-based microscopic analysis; assay type: organism-based; settings: in vivo, po
Method in brief: (§3)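 Adult C57BL/6 mice, 12 weeks old, single intragastric doses of 0, 677, 1333 or 2000 mg/kg (n = 6 per dose, 3 male/3 female); behaviour and mortality observed over 14 days; liver, heart, lung and brain examined by HE staining at 2000 mg/kg.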

Mus musculus [16] = experiment: Toxicity in C57BL/6 mouse assessed as histological abnormalities of lung at 2000 mg/kg, ig after 14 consecutive days by hematoxylin/eosin dye-based microscopic analysis; assay type: organism-based; settings: in vivo, po, 336 h; method in brief: as §3
Mus musculus [17] = experiment: Toxicity in C57BL/6 mouse assessed as histological abnormalities of liver at 2000 mg/kg, ig after 14 consecutive days by hematoxylin/eosin dye-based microscopic analysis; assay type: organism-based; settings: in vivo, po, 336 h; method in brief: as §3
Mus musculus [18] = experiment: Toxicity in C57BL/6 mouse assessed as histological abnormalities of brain at 2000 mg/kg, ig after 14 consecutive days by hematoxylin/eosin dye-based microscopic analysis; assay type: organism-based; settings: in vivo, po, 336 h; method in brief: as §3
Mus musculus [19] = experiment: Toxicity in C57BL/6 mouse assessed as macroscopic abnormalities of kidney at 677 to 2000 mg/kg, ig after 14 consecutive days; assay type: organism-based; settings: in vivo, po
Mus musculus [20] = experiment: Induction of cell proliferation in C57BL/6 mouse hippocampal neurons in DG region assessed as BrdU-incorporation at 0.5 uL/hr, icv for 7 days by immunohistochemical analysis (reference value: 7.8%); assay type: functional
Mus musculus [21] = experiment: Induction of cell proliferation in C57BL/6 mouse hippocampal neurons in CA1 region assessed as BrdU-incorporation at 0.5 uL/hr, icv for 7 days by immunohistochemical analysis (reference value: 3.2%); assay type: functional
Mus musculus [22] = experiment: Induction of cell proliferation in C57BL/6 mouse hippocampal neurons in CA2 region assessed as BrdU-incorporation at 0.5 uL/hr, icv for 7 days by immunohistochemical analysis (reference value: 2.4%); assay type: functional
Mus musculus [23] = experiment: Induction of cell proliferation in C57BL/6 mouse hippocampal neurons in CA3 region assessed as BrdU-incorporation at 0.5 uL/hr, icv for 7 days by immunohistochemical analysis (reference value: 1.4%); assay type: functional
Mus musculus [24] = experiment: Induction of cell proliferation in C57BL/6 mouse hippocampal neurons in DG region assessed as BrdU-incorporation at 30 mg/kg, po administered via gavage for 7 days by immunohistochemical analysis (reference value: 2.2%); assay type: functional
Method in brief: (§4)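 C57BL/6 mice, 12 weeks old, n = 6, individually housed beforehand without wheels. Compound gavaged 30 mg/kg/day for 7 days with daily IP BrdU 50 mg/kg; BrdU+ cells counted by immunohistochemistry per hippocampal volume; two-way ANOVA.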

Mus musculus [25] = experiment: Induction of cell proliferation in C57BL/6 mouse hippocampal neurons in CA1 region assessed as BrdU-incorporation at 30 mg/kg, po administered via gavage for 7 days by immunohistochemical analysis (reference value: 2.3%); assay type: functional; method in brief: as §4
Mus musculus [26] = experiment: Induction of cell proliferation in C57BL/6 mouse hippocampal neurons in CA2 region assessed as BrdU-incorporation at 30 mg/kg, po administered via gavage for 7 days by immunohistochemical analysis (reference value: 2.4%); assay type: functional; method in brief: as §4
Mus musculus [27] = experiment: Induction of cell proliferation in C57BL/6 mouse hippocampal neurons in CA3 region assessed as BrdU-incorporation at 30 mg/kg, po administered via gavage for 7 days by immunohistochemical analysis (reference value: 1.5%); assay type: functional; method in brief: as §4
Mus musculus [28] = experiment: Toxicity in C57BL/6 mouse assessed as macroscopic abnormalities of heart at 677 to 2000 mg/kg, ig after 14 consecutive days; assay type: organism-based; settings: in vivo, po
Mus musculus [29] = experiment: Toxicity in C57BL/6 mouse assessed as macroscopic abnormalities of lung at 677 to 2000 mg/kg, ig after 14 consecutive days; assay type: organism-based; settings: in vivo, po, 336 h
Mus musculus [30] = experiment: Toxicity in C57BL/6 mouse assessed as macroscopic abnormalities of liver at 677 to 2000 mg/kg, ig after 14 consecutive days; assay type: organism-based; settings: in vivo, po

Oc1cccc2ccc(-c3cc4ccc5c(c4[nH]3)OCO5)nc12 [listing 1 of 2 here]
Activity (PC-12 [1]): Active | Activity (PC-12 [2]): Active

COc1cc2cc(-c3ccc4c(Cl)cc(Cl)c(O)c4n3)[nH]c2cc1OC
Papp at 10 h, 100 ug/ml [3]: 3.9 ×10⁻⁶ cm/s | Activity (PC-12 [4]): Toxic

Oc1c(Cl)cc(Cl)c2ccc(-c3cc4cc(Cl)ccc4[nH]3)nc12 [listing 1 of 2 here]
Activity (PC-12 [1]): Active | Activity (PC-12 [2]): Active

Oc1cccc2ccc(-c3cc4ccc5c(c4[nH]3)OCO5)nc12 [listing 2 of 2 here]
Papp at 10 h, 100 ug/ml [3]: 5.9 ×10⁻⁶ cm/s | Activity (PC-12 [4]): Non-Toxic | EC50 (SH-SY5Y): 0.26 µM

Oc1cccc2ccc(-c3cc4cc(Cl)ccc4[nH]3)nc12
Papp at 10 h, 100 ug/ml [3]: 9.8 ×10⁻⁶ cm/s | Activity (PC-12 [4]): Toxic

Oc1c(Cl)cc(Cl)c2ccc(-c3cc4cc(Cl)ccc4[nH]3)nc12 [listing 2 of 2 here]
Papp at 10 h, 100 ug/ml [3]: 5.6 ×10⁻⁶ cm/s | Activity (PC-12 [4]): Non-Toxic | EC50 (SH-SY5Y): 0.82 µM

Cl.Oc1c(Cl)cc(Cl)c2ccc(-c3cc4cc(Cl)ccc4[nH]3)nc12
K [5]: 0.00354 min⁻¹ | half-life at 3 h, 100 µM [6]: 3.26 h | Activity (Mus musculus [7]): Non-Toxic | Activity (Mus musculus [8]): Non-Toxic | Activity (Mus musculus [9]): Non-Toxic | Activity (Mus musculus [10]): Non-Toxic | Activity (Mus musculus [11]): Non-Toxic | Activity (Mus musculus [12]): Non-Toxic | Activity (Mus musculus [13]): Non-Toxic | Activity (Mus musculus [14]): Non-Toxic | Activity (Mus musculus [15]): Non-Toxic | Activity (Mus musculus [16]): Non-Toxic | Activity (Mus musculus [17]): Non-Toxic | Activity (Mus musculus [18]): Non-Toxic | Activity (Mus musculus [19]): Non-Toxic | Activity (Mus musculus [20]): 28.5% | Activity (Mus musculus [21]): 15.3% | Activity (Mus musculus [22]): 18.1% | Activity (Mus musculus [23]): 20.3% | Activity (Mus musculus [24]): 4.4% | Activity (Mus musculus [25]): 4.8% | Activity (Mus musculus [26]): 5.1% | Activity (Mus musculus [27]): 4.7% | Activity (Mus musculus [28]): Non-Toxic | Activity (Mus musculus [29]): Non-Toxic | Activity (Mus musculus [30]): Non-Toxic

Oc1ccc2[nH]c(-c3ccc4c(Cl)cc(Cl)c(O)c4n3)cc2c1
Papp at 10 h, 100 ug/ml [3]: 10.2 ×10⁻⁶ cm/s | Activity (PC-12 [4]): Non-Toxic | EC50 (SH-SY5Y): 0.1 µM

Oc1cccc2ccc(-c3cc4ccccc4[nH]3)nc12
Papp at 10 h, 100 ug/ml [3]: 8 ×10⁻⁶ cm/s

COc1cc2[nH]c(-c3ccc4cccc(O)c4n3)cc2cc1O
Papp at 10 h, 100 ug/ml [3]: 12.1 ×10⁻⁶ cm/s

COc1cc2[nH]c(-c3ccc4c(Cl)cc(Cl)c(O)c4n3)cc2cc1O
Papp at 10 h, 100 ug/ml [3]: 8.4 ×10⁻⁶ cm/s | Activity (PC-12 [1]): inactive

C[C@]12CC[C@H]3[C@@H](CCC4=CC(=O)CC[C@@]43C)[C@@H]1CC[C@@H]2O [TESTOSTERONE]
K [5]: 0.3132 min⁻¹
